Measured values: ChEMBL document CHEMBL1153905, “Functionalized 3-benzylidene-indolin-2-ones: inducers of NAD(P)H-quinone oxidoreductase 1 (NQO1) with antiproliferative activity” (Bioorg Med Chem, 2009)

Columns and labels:
[1] = Cytotoxicity against mouse Hepa-1c1c7 cells after 48 hrs by MTT assay; assay type: cell-based; conditions: hepa-1c1c7, 48 h
Summary of the method: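 Murine hepatoma cells in α-MEM with 10% heat- and charcoal-treated fetal calf serum, passages 6–17; MTT read-out as for the cancer lines but with 48 h compound exposure. Highest concentration tested 25 µM. IC50 from survival-versus-concentration curve; mean and SD, n = 3.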

HCT-116 [2] = experiment: Cell cycle arrest in human HCT116 cells released from G1 block assessed as accumulation at S phase at 30 uM after 24 hrs by flow cytometry; assay type: functional
HCT-116 [3] = experiment: Cell cycle arrest in human HCT116 cells released from G2 block assessed as accumulation at G1 phase at 30 uM after 24 hrs by flow cytometry; assay type: functional
MCF7 [4] = experiment: Antiproliferative activity against human MCF7 cells after 72 hrs by MTT assay; assay type: functional, cell-based; conditions: MCF7, 72 h
Summary of the method: (§1)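 Cells seeded at 10,000 (MCF7), 4000 (HCT116) or 5000 (CCL186) per well and grown 24 h; MCF7 and CCL186 in EMEM with pyruvate, glutamine, 10% FBS; HCT116 in McCoy's 5A with 10% FBS. Compounds from DMSO stocks (≤1% DMSO final), 72 h exposure; MTT 0.5 mg/ml for 3 h, formazan in DMSO read at 590 nm. IC50 from sigmoidal survival curve, three separate occasions.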

HCT-116 [5] = experiment: Cell cycle arrest in human HCT116 cells released from G2 block assessed as accumulation at G2/M phase at 30 uM after 24 hrs by flow cytometry; assay type: functional
HCT-116 [6] = experiment: Cell cycle arrest in human HCT116 cells released from G1 block assessed as accumulation at G1 phase at 30 uM after 24 hrs by flow cytometry; assay type: functional
MCF7 [7] = experiment: Selectivity ratio of IC50 for human CCL186 cells to IC50 for human MCF7 cells
Summary of the method: (§2)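 MTT assay. MCF7 and CCL186 cells were grown in EMEM/10% FBS, HCT116 in McCoy's 5A/10% FBS. Seeding was 10,000 (MCF7), 4000 (HCT116) and 5000 (CCL186) cells per well, 24 h. Compound exposure was 72 h, DMSO ≤1% final. MTT 0.5 mg/ml for 3 h, formazan dissolved in DMSO, A590. IC50 came from sigmoidal survival curves, with 3 separate occasions per concentration. Ratio = IC50 CCL186 / IC50 of the cancer line.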

HCT-116 [8] = experiment: Antiproliferative activity against human HCT116 cells after 72 hrs by MTT assay; assay type: functional, cell-based; conditions: HCT-116, 72 h; summary of the method: as §1
HCT-116 [9] = experiment: Cell cycle arrest in human HCT116 cells released from G2 block assessed as accumulation at S phase at 30 uM after 24 hrs by flow cytometry; assay type: functional
HCT-116 [10] = experiment: Cell cycle arrest in human HCT116 cells released from G1 block assessed as accumulation at G2/M phase at 30 uM after 24 hrs by flow cytometry; assay type: functional
[11] = Selectivity ratio of IC50 for human CCL186 cells to IC50 for human HCT116 cells; assay type: ADME, cell-based, HCT-116; conditions: CCL186 cells and HCT116 cells, read-out: Ratio IC50; summary of the method: as §2
[12] = Antiproliferative activity against human CCL186 cells after 72 hrs by MTT assay; assay type: cell-based; conditions: CCL186, 72 h; summary of the method: as §1
HCT-116 [13] = experiment: Cell cycle arrest in human HCT116 cells released from G1 block assessed as accumulation at sub G1 phase at 30 uM after 24 hrs by flow cytometry; assay type: functional
HCT-116 [14] = experiment: Cell cycle arrest in human HCT116 cells released from G2 block assessed as accumulation at sub G1 phase at 30 uM after 24 hrs by flow cytometry; assay type: functional
HCT-116 [15] = experiment: Cell cycle arrest in human HCT116 cells released from G1 block assessed as accumulation at G2/M phase at 10 uM after 24 hrs by flow cytometry; assay type: functional
HCT-116 [16] = experiment: Cell cycle arrest in human HCT116 cells released from G2 block assessed as accumulation at S phase at 10 uM after 24 hrs by flow cytometry; assay type: functional
HCT-116 [17] = experiment: Cell cycle arrest in human HCT116 cells released from G2 block assessed as accumulation at G2/M phase at 10 uM after 24 hrs by flow cytometry; assay type: functional
HCT-116 [18] = experiment: Cell cycle arrest in human HCT116 cells released from G2 block assessed as accumulation at sub G1 phase at 10 uM after 24 hrs by flow cytometry; assay type: functional
HCT-116 [19] = experiment: Cell cycle arrest in human HCT116 cells released from G1 block assessed as accumulation at G1 phase at 10 uM after 24 hrs by flow cytometry; assay type: functional
HCT-116 [20] = experiment: Cell cycle arrest in human HCT116 cells released from G1 block assessed as accumulation at S phase at 10 uM after 24 hrs by flow cytometry; assay type: functional
HCT-116 [21] = experiment: Cell cycle arrest in human HCT116 cells released from G2 block assessed as accumulation at G1 phase at 10 uM after 24 hrs by flow cytometry; assay type: functional
HCT-116 [22] = experiment: Cell cycle arrest in human HCT116 cells released from G1 block assessed as accumulation at sub G1 phase at 10 uM after 24 hrs by flow cytometry; assay type: functional
HCT-116 [23] = experiment: Cell cycle arrest in human HCT116 cells released from G1 block assessed as accumulation at G2/M phase at 2.5 uM after 24 hrs by flow cytometry; assay type: functional
[24] = molecular target: NAD(P)H dehydrogenase [quinone] 1 (Mus musculus) (UniProt Q64669); experiment: Induction of NQO1 activity in mouse Hepa-1c1c7 cells assessed as induction ratio at 0.5 uM after 48 hrs by MTT assay relative to control; assay type: cell-based
Summary of the method: (§3)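 Hepa1c1c7 cells, 10,000 per well, 24 h, were then treated 48 h (DMSO ≤0.5%). Digitonin/EDTA lysates were assayed for menadione-dependent MTT-formazan formation using a G6P/G6PDH NADPH-generating mix with FAD at pH 7.4. The reaction ran 5 min, was stopped with dicoumarol, and read at A590. Degree of induction = (A test − blank)/(A control − blank). Ratios were read off the induction–concentration plot at the EROD test concentration.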

HCT-116 [25] = experiment: Cell cycle arrest in human HCT116 cells released from G1 block assessed as accumulation at G1 phase at 2.5 uM after 24 hrs by flow cytometry; assay type: functional
HCT-116 [26] = experiment: Cell cycle arrest in human HCT116 cells released from G2 block assessed as accumulation at G1 phase at 2.5 uM after 24 hrs by flow cytometry; assay type: functional
HCT-116 [27] = experiment: Cell cycle arrest in human HCT116 cells released from G1 block assessed as accumulation at sub G1 phase at 2.5 uM after 24 hrs by flow cytometry; assay type: functional
HCT-116 [28] = experiment: Cell cycle arrest in human HCT116 cells released from G2 block assessed as accumulation at S phase at 2.5 uM after 24 hrs by flow cytometry; assay type: functional
CYP1A1 [29] = molecular target: T1, CYP1A1 (Mus musculus, UniProt P00184); experiment: Induction of CYP1A1 activity in mouse Hepa-1c1c7 cells assessed as induction ratio at 0.5 uM after 48 hrs by EROD assay relative to control; assay type: ADME, cell-based
T1 sequence (P00184 whole entry): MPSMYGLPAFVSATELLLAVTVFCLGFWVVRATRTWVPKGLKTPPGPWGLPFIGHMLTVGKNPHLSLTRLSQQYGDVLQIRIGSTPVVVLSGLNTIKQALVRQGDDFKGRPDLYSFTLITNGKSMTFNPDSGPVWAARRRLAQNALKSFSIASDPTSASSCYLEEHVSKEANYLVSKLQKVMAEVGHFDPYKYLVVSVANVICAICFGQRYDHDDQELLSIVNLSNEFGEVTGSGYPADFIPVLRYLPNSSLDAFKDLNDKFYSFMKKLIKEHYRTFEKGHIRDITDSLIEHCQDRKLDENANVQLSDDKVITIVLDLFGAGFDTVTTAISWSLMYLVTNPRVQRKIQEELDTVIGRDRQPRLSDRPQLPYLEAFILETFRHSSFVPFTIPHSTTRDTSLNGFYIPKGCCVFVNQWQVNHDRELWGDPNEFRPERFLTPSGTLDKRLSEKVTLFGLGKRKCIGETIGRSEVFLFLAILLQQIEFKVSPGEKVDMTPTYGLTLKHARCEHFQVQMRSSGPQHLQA
Summary of the method: (§4)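 About 10,000 Hepa1c1c7 cells/well cultured 24 h, then compound (0.5% DMSO final) for 48 h, at roughly 4 × the concentration doubling NQO1 activity. After PBS wash, cells given 5 µM 7-ethoxyresorufin plus 2 mM salicylamide, 37 °C, 40 min; resorufin fluorescence ex 530/em 590 nm, corrected for compound fluorescence. Ratio = (treated − blank)/(DMSO control − blank); mean ± SD, n = 3.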

HCT-116 [30] = experiment: Cell cycle arrest in human HCT116 cells released from G2 block assessed as accumulation at G2/M phase at 2.5 uM after 24 hrs by flow cytometry; assay type: functional
HCT-116 [31] = experiment: Cell cycle arrest in human HCT116 cells released from G1 block assessed as accumulation at S phase at 2.5 uM after 24 hrs by flow cytometry; assay type: functional
HCT-116 [32] = experiment: Cell cycle arrest in human HCT116 cells released from G2 block assessed as accumulation at sub G1 phase at 2.5 uM after 24 hrs by flow cytometry; assay type: functional
CYP1A1 [33] = molecular target: T1, CYP1A1; experiment: Induction of CYP1A1 activity in mouse Hepa-1c1c7 cells assessed as induction ratio at 1 uM after 48 hrs by EROD assay relative to control; assay type: ADME, cell-based; summary of the method: as §4
[34] = molecular target: NAD(P)H dehydrogenase [quinone] 1 (Mus musculus) (UniProt Q64669); experiment: Induction of NQO1 activity in mouse Hepa-1c1c7 cells assessed as drug level required to double basal enzyme activity after 48 hrs by MTT assay; assay type: cell-based
Summary of the method: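 Hepa1c1c7 cells were grown in α-MEM with charcoal-treated FCS, 10,000 per well, 24 h. Compound was given 48 h (DMSO ≤0.5%) over a 10–100-fold range below cytotoxic levels, up to 25 µM. Cells were lysed with digitonin/EDTA. NQO1 was assayed by menadione-driven MTT reduction (G6P/G6PDH/NADP, FAD, Tris pH 7.4), quenched with dicoumarol, A590. CD is the concentration doubling basal activity, taken from the induction–concentration plot; mean ± SD, n = 3.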

[35] = molecular target: NAD(P)H dehydrogenase [quinone] 1 (Mus musculus) (UniProt Q64669); experiment: Induction of NQO1 activity in mouse Hepa-1c1c7 cells assessed as induction ratio at 1 uM after 48 hrs by MTT assay relative to control; assay type: cell-based; summary of the method: as §3

Sequence of NAD(P)H dehydrogenase [quinone] 1 (Mus musculus) (Q64669 whole entry): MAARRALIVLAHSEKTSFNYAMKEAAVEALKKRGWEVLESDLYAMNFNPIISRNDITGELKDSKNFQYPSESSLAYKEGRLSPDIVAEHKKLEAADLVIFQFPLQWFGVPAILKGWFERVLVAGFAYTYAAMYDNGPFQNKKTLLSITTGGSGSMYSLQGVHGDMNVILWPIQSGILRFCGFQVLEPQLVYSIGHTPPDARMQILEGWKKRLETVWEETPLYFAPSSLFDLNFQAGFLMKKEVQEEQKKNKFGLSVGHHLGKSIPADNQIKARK

O=C1Nc2ccccc2/C1=C\c1cccc2ccccc12
IC50 [1]: 18.6 µM | Activity (HCT-116 [2]): 26.91% | Activity (HCT-116 [3]): 51.32% | IC50 (MCF7 [4]): 19.6 µM | Activity (HCT-116 [5]): 28.26% | Activity (HCT-116 [6]): 32.69% | Ratio IC50 (MCF7 [7]): 6.4 | IC50 (HCT-116 [8]): 3.9 µM | Activity (HCT-116 [9]): 14.61% | Activity (HCT-116 [10]): 38.42% | selectivity ratio [11]: 1.3 | IC50 [12]: 25 µM | Activity (HCT-116 [13]): 2.96% | Activity (HCT-116 [14]): 5.68%

COc1cccc(OC)c1/C=C1/C(=O)Nc2ccccc21
IC50 [1]: 13.9 µM | Activity (HCT-116 [15]): 59.63% | Activity (HCT-116 [16]): 12.42% | IC50 (MCF7 [4]): 6.2 µM | Ratio IC50 (MCF7 [7]): 3.7 | Activity (HCT-116 [17]): 44.99% | IC50 (HCT-116 [8]): 4.8 µM | Activity (HCT-116 [18]): 9.51% | Activity (HCT-116 [19]): 20.86% | Activity (HCT-116 [20]): 16% | selectivity ratio [11]: 2.9 | Activity (HCT-116 [21]): 32.97% | IC50 [12]: 17.8 µM | Activity (HCT-116 [22]): 3.52%

COc1cccc(/C=C2/C(=O)Nc3cc(OC)ccc32)c1
Activity (HCT-116 [23]): 71.54% | IC50 [1]: 9.8 µM | Ratio [24]: 3.08 | Activity (HCT-116 [25]): 10.56% | Activity (HCT-116 [26]): 26.01% | IC50 (MCF7 [4]): 1.3 µM | Activity (HCT-116 [27]): 4.22% | Ratio IC50 (MCF7 [7]): 1.5 | IC50 (HCT-116 [8]): 1.2 µM | Activity (HCT-116 [28]): 15.36% | selectivity ratio [11]: 1.4 | fold induction at 48 h, 0.5 µM (CYP1A1 [29]): 1.13 | Activity (HCT-116 [30]): 43.57% | IC50 [12]: 1.8 µM | Activity (HCT-116 [31]): 13.81% | Activity (HCT-116 [32]): 30.54%

C[S+]([O-])CCCCN=C=S (configuration not stated) [SULFORAPHANE]
fold induction at 48 h, 1 µM (CYP1A1 [33]): 0.92 | CD [34]: 0.26 µM | Ratio [35]: 3.89
